In the array DNA melting data of Ke et al. (doi:10.1101/2024.01.08.574731) one finds folding enthalpy and Tm data, which are given here for 30 sequences.

A short description of data set [1]: folding enthalpy; higher = less favourable; fluorescence melt of hairpins on a sequencing array, two-state fit. As to conditions: sodium 0.088 M. The essentials:
(§1)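 On a sequenced MiSeq flow cell, library hairpins with annealed Cy3 and quencher oligos were imaged for Cy3 fluorescence in 2.5 °C steps up to 60 °C, in 50 mM Na-HEPES pH 8.0, 25 mM NaCl. Normalisation used pre-quench Cy3 and control constructs. Bootstrapped two-state fits gave melting temperature and folding enthalpy, combined by inverse variance across four replicates and with fitted temperatures raised by 9.35 °C to match UV melts.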

A short description of data set [2]: melting temperature; fluorescence melt of hairpins on a sequencing array, two-state fit, raised by 9.35 °C to match UV melts. The following applies: sodium 0.088 M. The method, boiled down:
as §1

On to GCCTGCGAAAGCACAGGC ((((((....)))..))), for which, in data set [1], the folding enthalpy is -24 kcal/mol. Besides, the Tm in data set [2] is 55.5 °C.

On to GCCTGCGAAAGCATTGGC ((((((....)))..))), for which, in data set [1], the folding enthalpy was -21.2 kcal/mol. Also, the Tm in data set [2] was determined as 50.9 °C.

For the sequence GCCTGCTCGAAAGAGGGC (((..(((....)))))), the folding enthalpy in data set [1] was -15.7 kcal/mol. In addition, the Tm in data set [2] was 44.5 °C.

In the case of GCCTGGACGAAAGTCGGC (((..(((....)))))), the folding enthalpy in data set [1] is -22.6 kcal/mol. In addition, the Tm in data set [2] was determined as 51.2 °C.

On to GCCTGGCGAAAGCAACGC ((.(.((....)).).)), for which the folding enthalpy in data set [1] was -4.54 kcal/mol. In addition, in data set [2], the Tm was 23.9 °C.

Regarding GCCTGGCGAAAGCCCCGC ((..(((....)))..)), the folding enthalpy in data set [1] is -8.33 kcal/mol. Also, the Tm in data set [2] was found to be 36.3 °C.

Turning to GCCTGGCGAAAGCGAAGC ((.(.((....)).).)), the folding enthalpy in data set [1] was -7.77 kcal/mol. In addition, in data set [2], the Tm stood at 31.9 °C.

Regarding GCCTGGCGAAAGCGATGC ((.(.((....)).).)), the folding enthalpy in data set [1] is -6.61 kcal/mol. Further, in data set [2], the Tm was 37 °C.

Take GCCTGGCGAAAGCGTGGC (((..((....))..))): the folding enthalpy in data set [1] was -24.3 kcal/mol. In addition, the Tm in data set [2] was found to be 58.9 °C.

For the sequence GCCTGTGGAAACATAGGC ((((.((....)).)))), the folding enthalpy in data set [1] is -42.2 kcal/mol. In addition, in data set [2], the Tm amounted to 52.4 °C.

GCCTGTTCGAAAGAAGGC (((..(((....)))))): the folding enthalpy in data set [1] is -25.6 kcal/mol. The Tm in data set [2] was determined as 38.8 °C.

Turning to GCCTTACGAAAGTAGGC (((.(((....)))))), the folding enthalpy in data set [1] is -29.1 kcal/mol. Further, the Tm in data set [2] came to 54.2 °C.

Take GCCTTAGGAAACTAAGGC (((((((....))))))): the folding enthalpy in data set [1] is -37 kcal/mol. In addition, the Tm in data set [2] is 60.3 °C.

With GCCTTCACGAAAGTGGGC (((..(((....)))))), the folding enthalpy in data set [1] was -18.6 kcal/mol. In addition, the Tm in data set [2] was determined as 46.6 °C.

Turning to GCCTTCCGAAAGGACGGC (((.(((....))).))), the folding enthalpy in data set [1] was -41.6 kcal/mol. In addition, in data set [2], the Tm was found to be 57.3 °C.

GCCTTCCGAAAGGAGGGC (((.(((....))).))): the folding enthalpy in data set [1] was -37 kcal/mol. Moreover, the Tm in data set [2] worked out at 62.2 °C.

As to GCCTTCGAAAGAAACGGC ((((((....)))..))), the folding enthalpy in data set [1] is -23.7 kcal/mol. Also, the Tm in data set [2] came out at 36.2 °C.

For GCCTTCGAAAGAACGGC ((((((....))).))), the folding enthalpy in data set [1] is -29.2 kcal/mol. Also, in data set [2], the Tm was 48.2 °C.

In the case of GCCTTGCGAAAGCACTGC ((..(((....)))..)), the folding enthalpy in data set [1] is -8.58 kcal/mol. Also, the Tm in data set [2] came to 40.3 °C.

Turning to GCCTTGCGAAAGCCCGGC (((..((....))..))), the folding enthalpy in data set [1] was -23.2 kcal/mol. For the same sequence, the Tm in data set [2] turned out to be 41.8 °C.

In the case of GCCTTGCGAAAGCGATGC ((.(.((....)).).)), the folding enthalpy in data set [1] was -11.3 kcal/mol. In addition, the Tm in data set [2] came out at 47.4 °C.

Regarding GCCTTGCGAAAGCTAAGC ((.(.((....)).).)), the folding enthalpy in data set [1] is -9.38 kcal/mol. For the same sequence, the Tm in data set [2] was 45.8 °C.

As for GCCTTGGGAAACCAAGAC (.(((((....))))).), the folding enthalpy in data set [1] is -19.3 kcal/mol. Besides, in data set [2], the Tm was found to be 38.7 °C.

For the sequence GCCTTGGGAAACTGAGGC ((((..(....)..)))), in data set [1], the folding enthalpy was -29.9 kcal/mol. Moreover, in data set [2], the Tm came to 45.1 °C.

Consider GCCTTTACGAAAGTAGGC (((..(((....)))))), for which, in data set [1], the folding enthalpy is -28.7 kcal/mol. Further, in data set [2], the Tm worked out at 43.5 °C.

Consider GCCTTTCCGAAAGGAGGC (((..(((....)))))), for which, in data set [1], the folding enthalpy is -19.9 kcal/mol. Moreover, in data set [2], the Tm turned out to be 44.6 °C.

In the case of GCCTTTGCGAAAGCAGGC (((..(((....)))))), the folding enthalpy in data set [1] was -20.9 kcal/mol. For the same sequence, in data set [2], the Tm turned out to be 50.3 °C.

In the case of GCCTTTGGAAACAAGGGC (((.(((....))).))), the folding enthalpy in data set [1] was -40.2 kcal/mol. For the same sequence, the Tm in data set [2] worked out at 48.9 °C.

With GCCTTTTCGAAAGAAGGC (((..(((....)))))), the folding enthalpy in data set [1] is -30.4 kcal/mol. For the same sequence, the Tm in data set [2] was 42.7 °C.

Consider GCGAAAAATCGC ((((....)))), for which, in data set [1], the folding enthalpy is -9.87 kcal/mol. For the same sequence, the Tm in data set [2] came to 36.2 °C.
